# ChEMBL document CHEMBL3526126, “Amide hydrolysis of a novel chemical series of microsomal prostaglandin E synthase-1 inhibitors induces kidney toxicity in the rat” (Drug Metab Dispos, 2013)
# Experiments:
# [1] = tested on: Rattus norvegicus; assay: Drug metabolism in Wistar Hannover rat assessed as formation of 4-(phenylethynyl)benzoic acid metabolite conjugated with mono-oxidized metabolite in plasma at 500 umol/kg, po qd administered for 7 days measured on day 7 by LC-MS analysis; assay type: ADME, organism-based; details: in vivo, 168 h
# [2] = tested on: Rattus norvegicus; assay: Toxicity in Wistar Hannover rat kidney assessed as multiple pyogranuloma in renal pelvis at 1000 umol/kg, po qd administered for 7 days measured after day 8 by hematoxylin/eosin staining-based light microscopic analysis; assay type: organism-based; details: in vivo, 168 h
# Summary of the method: (§1)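 Wistar Hannover rats, about 8 weeks old, were gavaged once daily (10 ml/kg) for 7 days. One day after the last dose they were killed by carotid exsanguination under isoflurane/oxygen. Kidneys were fixed in buffered formalin, embedded in paraffin, sectioned, stained with hematoxylin and eosin, and examined by light microscopy.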
# [3] = tested on: Rattus norvegicus; assay: Toxicity in Wistar Hannover rat kidney assessed as presence of dilated tubules with cellular remnants within lumen at 1000 umol/kg, po qd administered for 7 days measured on day 7 by necroscopic analysis; assay type: organism-based; details: in vivo, 168 h
# [4] = AUC (0 to 24 hrs) in male Wistar Hannover rat at 1000 umol/kg, po qd measured on day 1; details: plasma
# [5] = tested on: Rattus norvegicus; assay: Toxicity in Wistar Hannover rat kidney assessed as inflammation in renal pelvis at 1000 umol/kg, po qd administered for 7 days measured after day 8 by hematoxylin/eosin staining-based light microscopic analysis; assay type: organism-based; details: in vivo, 168 h; summary of the method: as §1
# [6] = AUC (0 to 24 hrs) in Sprague-Dawley rat at 1000 umol/kg, po qd administered for 7 days measured on day 7; assay type: ADME, organism-based; parameters: time < 24 hr, dose 1000 umol/kg, route oral; details: plasma
# Summary of the method: (§2)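 Toxicity study 2: 2 female satellite rats per dose group. Dosing was once daily by oral gavage (10 ml/kg) for 7 days. Tail-vein EDTA blood was taken at 2, 4, 6, 7 and 24 h on day 1 and on day 7, then chilled and centrifuged to plasma. Parent and M1 were quantified by LC-MS/MS, with M1 measured in negative electrospray mode.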
# [7] = Cmax in male Wistar Hannover rat at 500 umol/kg, po qd measured on day 1; details: in vivo
# [8] = tested on: Rattus norvegicus; assay: Toxicity in Wistar Hannover rat kidney assessed as papillitis at 1000 umol/kg, po qd administered for 7 days measured after day 8 by hematoxylin/eosin staining-based light microscopic analysis; assay type: organism-based; details: in vivo, 168 h; summary of the method: as §1
# [9] = tested on: Rattus norvegicus; assay: Toxicity in Wistar Hannover rat kidney assessed as pale organ discoloration at 1000 umol/kg, po qd administered for 7 days measured on day 7 by necroscopic analysis; assay type: organism-based; details: in vivo, 168 h
# [10] = tested on: Rattus norvegicus; assay: Drug metabolism in Wistar Hannover rat assessed as formation of mono-oxidized metabolite +16 in plasma at 500 umol/kg, po qd administered for 7 days measured on day 7 by LC-MS analysis; assay type: ADME, organism-based; details: in vivo, 168 h
# [11] = Drug metabolism in cryopreserved human hepatocytes assessed as amide hydrolysis at 1 to 10 uM by LC-MS analysis; assay type: ADME, cell-based, Hepatocyte
# Summary of the method: (§3)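 Hepatocytes at 1 × 10^6 cells/ml in William's medium incubated at 37°C with gentle shaking under 5% CO2. Substrate was at […]. Metabolites were analysed by LC-MS.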
# [12] = Drug metabolism in freshly prepared human hepatocytes assessed as amide hydrolysis at 1 to 10 uM by LC-MS analysis; assay type: ADME, cell-based, Hepatocyte; summary of the method: as §3
# [13] = tested on: Rattus norvegicus; assay: Toxicity in Wistar Hannover rat kidney assessed as free crystals in renal pelvis at 1000 umol/kg, po qd administered for 7 days measured after day 8 by hematoxylin/eosin staining-based light microscopic analysis; assay type: organism-based; details: in vivo, 168 h; summary of the method: as §1
# [14] = Cmax in female Wistar Hannover rat at 500 umol/kg, po qd measured on day 1; details: in vivo
# [15] = tested on: Rattus norvegicus; assay: Drug metabolism in Wistar Hannover rat assessed as formation of [14C]-4-(phenylethynyl)benzoic acid metabolite hyd in plasma at 500 umol/kg, po qd administered for 7 days measured on day 7 by radio monitoring method; assay type: ADME, organism-based; details: in vivo, 168 h
# [16] = AUC (0 to 24 hrs) in female Wistar Hannover rat at 1000 umol/kg, po qd measured on day 1; details: plasma
# [17] = AUC (0 to 24 hrs) in Wistar Hannover rat at 1000 umol/kg, po qd measured on day 1; details: plasma
# [18] = tested on: Rattus norvegicus; assay: Drug metabolism in Wistar Hannover rat assessed as formation of oxidized and sulfate-conjugated metabolite in plasma at 500 umol/kg, po qd administered for 7 days measured on day 7 by LC-MS analysis; assay type: ADME, organism-based; details: in vivo, 168 h
# [19] = AUC (0 to 24 hrs) in male Wistar Hannover rat at 500 umol/kg, po qd measured on day 1; details: plasma
# [20] = Cmax in male Wistar Hannover rat at 500 umol/kg, po qd administered for 7 days measured on day 7; details: in vivo
# [21] = tested on: Rattus norvegicus; assay: Toxicity in Wistar Hannover rat kidney assessed as tubular degeneration /regeneration at 500 umol/kg, po qd administered for 7 days […]; assay type: organism-based; details: in vivo, 168 h; summary of the method: as §1
# [22] = tested on: Rattus norvegicus; assay: Toxicity in Wistar Hannover rat kidney assessed as increase in plasma creatinine level at 1000 umol/kg, po qd administered for 7 days measured on day 7; assay type: organism-based; details: in vivo, 168 h
# Summary of the method: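 Wistar Hannover rats, about 8 weeks old, were acclimatized about 2 weeks and randomized by body weight. Dosing was by oral gavage (10 ml/kg) once daily for 7 days, with vehicle controls. At the end of dosing, plasma (lithium heparin) was taken from the orbital plexus under isoflurane/oxygen anaesthesia, and urea and creatinine were measured.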
# [23] = Solubility in rat urine at pH 7 after 5 hrs; assay type: physicochemical
# Summary of the method: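 Samples in rat urine at pH 7.0 were incubated at 37°C for 5 hours. They were analysed by HPLC on a C18 column with photodiode array and single mass detection.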
# [24] = AUC (0 to 24 hrs) in male Wistar Hannover rat at 500 umol/kg, po qd administered for 7 days measured on day 7; details: plasma
# [25] = Drug metabolism in Beagle dog hepatocytes assessed as amide hydrolysis at 1 to 10 uM by LC-MS analysis; assay type: ADME, cell-based, Canis lupus familiaris, Hepatocyte
# Summary of the method: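 Cryopreserved male Beagle dog hepatocytes at 1 × 10^6 cells/ml in William's medium, shaken gently at 37°C under 5% CO2. Substrate was tested at two concentrations (1 and 10). Metabolites, including amide-hydrolysis products, were analysed by LC-MS.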
# [26] = Cmax in male Wistar Hannover rat at 1000 umol/kg, po qd measured on day 1; details: in vivo
# [27] = Drug metabolism in Sprague-Dawley rat hepatocytes assessed as formation of 4-(phenylethynyl)benzoic acid metabolite hyd at 1 to 10 uM by LC-MS analysis; assay type: ADME, cell-based, Hepatocyte; summary of the method: as §3
# [28] = tested on: Rattus norvegicus; assay: Toxicity in Wistar Hannover rat kidney assessed as increase in organ weight at 1000 umol/kg, po qd administered for 7 days measured on day 7 by necroscopic analysis; assay type: organism-based; details: in vivo, 168 h
# [29] = Cmax in female Wistar Hannover rat at 500 umol/kg, po qd administered for 7 days measured on day 7; details: in vivo
# [30] = tested on: Rattus norvegicus; assay: Toxicity in Wistar Hannover rat kidney assessed as dilated tubules with hypertrophic nuclei and cytoplasm at 1000 umol/kg, po qd administered for 7 days measured on day 7 by necroscopic analysis; assay type: organism-based; details: in vivo, 168 h
# [31] = Cmax in Sprague-Dawley rat at 1000 umol/kg, po qd administered for 7 days measured on day 7; assay type: ADME, organism-based; parameters: dose 1000 umol/kg, route oral; details: in vivo; summary of the method: as §2
# [32] = Effect on rat mPGES-1
smiles,measurement,setting,value
NS(=O)(=O)c1ccccc1S(=O)(=O)NC(=O)c1ccc(C#Cc2ccccc2)cc1,Drug metabolism,[1],metabolite_detected
same,Activity,[2],Toxic
same,Activity,[3],Toxic
same,AUC(0-t) at 24 h,[4],610 µM·h
same,Activity,[5],Toxic
same,AUC at 24 h,[6],990 µM·h
same,Cmax,[7],73 µM
same,Activity,[8],Toxic
same,Activity,[9],Toxic
same,Drug metabolism,[10],metabolite_detected
same,Drug metabolism,[11],metabolite_not_detected
same,Drug metabolism,[12],metabolite_not_detected
same,Activity,[13],Toxic
same,Cmax,[14],38 µM
same,Drug metabolism,[15],metabolite_detected
same,AUC(0-t) at 24 h,[16],1020 µM·h
same,AUC(0-t) at 24 h,[17],1370 µM·h
same,Drug metabolism,[18],metabolite_detected
same,AUC(0-t) at 24 h,[19],840 µM·h
same,Cmax,[20],68 µM
same,Activity,[21],Toxic
same,Activity,[22],Toxic
same,solubility at 5 h,[23],45 µM
same,AUC at 24 h,[24],480 µM·h
same,Drug metabolism,[25],metabolite_not_detected
same,Cmax,[26],46 µM
same,Drug metabolism,[27],metabolite_detected
same,Activity,[28],Toxic
same,Cmax,[29],39 µM
same,Activity,[30],Toxic
same,Cmax,[31],95 µM
same,Activity,[32],Not Active
